{"source": "ChEMBL document CHEMBL1921795", "about": "“Discovery, synthesis, and structure-activity relationship development of a series of N-4-(2,5-dioxopyrrolidin-1-yl)phenylpicolinamides (VU0400195, ML182): characterization of a novel positive allosteric modulator of the metabotropic glutamate receptor 4 (mGlu(4)) with oral efficacy in an …” (J Med Chem, 2011)", "key": {"Rattus norvegicus [1]": {"system": "Rattus norvegicus", "assay": "AUC (0 to 24 hrs) in Sprague-Dawley rat at 1 mg/kg, iv by LC/MS analysis", "format": "ADME, organism-based, Plasma", "set-up": "time < 24 hr, dose 1 mg/kg, route intravenous", "conditions": "in vivo", "how_it_was_run": "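Male Sprague-Dawley rats (n=2, 250-300 g) with carotid artery and jugular vein catheters, acclimated about one week, fed ad libitum. Dose given through the jugular catheter in 20% DMSO/80% saline at 1 mL/kg. Carotid blood drawn pre-dose and at 2, 7, 15, 30 min and 1, 2, 4, 7, 24 h into chilled EDTA tubes. Plasma measured by LC/MS/MS; parameters from noncompartmental analysis of individual profiles.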"}, "Rattus norvegicus [2]": {"system": "Rattus norvegicus", "assay": "AUC (0 to 24 hrs) in Sprague-Dawley rat at 10 mg/kg, po by LC/MS analysis", "format": "ADME, organism-based, Plasma", "set-up": "time < 24 hr, dose 10 mg/kg, route oral", "conditions": "in vivo"}, "[3]": {"assay": "Half life in rhesus monkey at 1 mg/kg, iv by LC/MS analysis", "format": "ADME, organism-based, Macaca mulatta", "set-up": "dose 1 mg/kg, route intravenous", "conditions": "in vivo", "how_it_was_run": "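Rhesus monkeys (8-11 kg) tranquilized with ketamine 10 mg/kg im and Telazol 3 mg/kg im. Compound given iv at 1 mg/kg, blood collected, plasma analysed by LC/MS/MS (MRM, positive ESI).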"}, "Rattus norvegicus [4]": {"system": "Rattus norvegicus", "assay": "Oral bioavailability in Sprague-Dawley rat at 10 mg/kg by LC/MS analysis", "format": "ADME, organism-based", "conditions": "in vivo"}, "Rattus norvegicus [5]": {"system": "Rattus norvegicus", "assay": "Cmax in Sprague-Dawley rat at 10 mg/kg, po by LC/MS analysis", "format": "ADME, organism-based", "set-up": "dose 10 mg/kg, route oral", "conditions": "in vivo"}, "Rattus norvegicus [6]": {"system": "Rattus norvegicus", "assay": "Volume of distribution at steady state in Sprague-Dawley rat at 1 mg/kg, iv by LC/MS analysis", "format": "ADME, organism-based", "set-up": "dose 1 mg/kg, route intravenous", "conditions": "in vivo", "how_it_was_run": "(§1)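 Male Sprague-Dawley rats (n=2, 250-300 g), carotid and jugular cannulated; 1 mg/kg iv via jugular catheter in 20% DMSO/80% saline. Arterial blood from pre-dose to 24 h, EDTA plasma analysed by LC/MS/MS; noncompartmental analysis of individual profiles.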"}, "[7]": {"assay": "Half life in iv dosed Beagle dog", "format": "ADME, organism-based, Canis lupus familiaris", "conditions": "in vivo"}, "Rattus norvegicus [8]": {"system": "Rattus norvegicus", "assay": "Half life in Sprague-Dawley rat at 1 mg/kg, iv by LC/MS analysis", "format": "ADME, organism-based", "set-up": "dose 1 mg/kg, route intravenous", "conditions": "in vivo", "how_it_was_run": "as §1"}, "[9]": {"assay": "AUC (0 to 6 hrs) in Sprague-Dawley rat hepatic portal vein plasma at 10 mg/kg, po", "format": "ADME, organism-based", "set-up": "time < 6 hr, dose 10 mg/kg, route oral"}, "[10]": {"assay": "Ratio of AUC in brain to plasma in Sprague-Dawley rat"}, "Brain [11]": {"system": "Brain", "assay": "AUC (0 to 6 hrs) in Sprague-Dawley rat brain at 10 mg/kg, po", "format": "ADME, organism-based", "set-up": "time < 6 hr, dose 10 mg/kg, route oral", "conditions": "in vivo"}, "Cytochrome P450 2C9": {"biological_target": "Cytochrome P450 2C9 (Homo sapiens, UniProt P11712)", "sequence (P11712 whole entry)": "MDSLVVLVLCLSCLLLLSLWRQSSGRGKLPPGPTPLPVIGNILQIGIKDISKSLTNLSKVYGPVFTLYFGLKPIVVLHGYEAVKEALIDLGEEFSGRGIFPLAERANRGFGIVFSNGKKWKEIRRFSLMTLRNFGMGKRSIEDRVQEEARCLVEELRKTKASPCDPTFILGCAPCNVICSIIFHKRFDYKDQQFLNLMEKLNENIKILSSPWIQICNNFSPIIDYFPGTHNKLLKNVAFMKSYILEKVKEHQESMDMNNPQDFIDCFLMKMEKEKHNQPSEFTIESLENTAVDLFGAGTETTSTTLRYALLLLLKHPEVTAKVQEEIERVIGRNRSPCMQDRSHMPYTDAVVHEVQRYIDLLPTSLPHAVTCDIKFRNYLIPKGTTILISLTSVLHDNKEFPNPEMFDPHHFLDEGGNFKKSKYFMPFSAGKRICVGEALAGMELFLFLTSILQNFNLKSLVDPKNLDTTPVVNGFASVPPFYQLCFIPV", "assay": "Inhibition of CYP2C9 in human liver microsomes using diclofenac as substrate"}, "Brain [12]": {"system": "Brain", "assay": "Fraction unbound in rat brain homogenate by equilibrium dialysis", "format": "ADME, tissue-based"}, "Cytochrome P450 2D6": {"biological_target": "Cytochrome P450 2D6 (Homo sapiens, UniProt P10635)", "sequence (P10635 whole entry)": "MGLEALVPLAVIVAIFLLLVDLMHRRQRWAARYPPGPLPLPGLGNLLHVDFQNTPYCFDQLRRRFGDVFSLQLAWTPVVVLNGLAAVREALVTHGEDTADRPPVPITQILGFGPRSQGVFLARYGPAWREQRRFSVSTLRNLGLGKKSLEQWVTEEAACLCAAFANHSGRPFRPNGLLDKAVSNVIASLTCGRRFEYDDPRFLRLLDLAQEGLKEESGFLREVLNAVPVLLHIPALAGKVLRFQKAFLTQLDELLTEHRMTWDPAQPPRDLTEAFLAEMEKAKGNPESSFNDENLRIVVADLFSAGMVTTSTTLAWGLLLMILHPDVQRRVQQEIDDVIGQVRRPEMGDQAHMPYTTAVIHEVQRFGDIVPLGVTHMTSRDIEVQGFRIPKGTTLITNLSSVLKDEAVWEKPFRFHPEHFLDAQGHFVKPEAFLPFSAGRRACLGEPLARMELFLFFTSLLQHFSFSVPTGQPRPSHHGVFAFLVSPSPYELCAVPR", "assay": "Inhibition of CYP2D6 in human liver microsomes using […] as substrate", "format": "ADME, Microsome", "how_it_was_run": "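Pooled human liver microsomes (0.1 mg/mL) with probe cocktail (phenacetin 10 µM, diclofenac 5 µM, dextromethorphan 5 µM, midazolam 2 µM) in 0.1 M phosphate pH 7.4; compound 100 nM–30 µM in duplicate, 15 min preincubation at 37 °C, then 1 mM NADPH for 8 min. LC/MS/MS of metabolite formation; IC50 derived.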"}, "[13]": {"biological_target": "Metabotropic glutamate receptor 6 (Homo sapiens, UniProt O15303)", "sequence (O15303 whole entry)": "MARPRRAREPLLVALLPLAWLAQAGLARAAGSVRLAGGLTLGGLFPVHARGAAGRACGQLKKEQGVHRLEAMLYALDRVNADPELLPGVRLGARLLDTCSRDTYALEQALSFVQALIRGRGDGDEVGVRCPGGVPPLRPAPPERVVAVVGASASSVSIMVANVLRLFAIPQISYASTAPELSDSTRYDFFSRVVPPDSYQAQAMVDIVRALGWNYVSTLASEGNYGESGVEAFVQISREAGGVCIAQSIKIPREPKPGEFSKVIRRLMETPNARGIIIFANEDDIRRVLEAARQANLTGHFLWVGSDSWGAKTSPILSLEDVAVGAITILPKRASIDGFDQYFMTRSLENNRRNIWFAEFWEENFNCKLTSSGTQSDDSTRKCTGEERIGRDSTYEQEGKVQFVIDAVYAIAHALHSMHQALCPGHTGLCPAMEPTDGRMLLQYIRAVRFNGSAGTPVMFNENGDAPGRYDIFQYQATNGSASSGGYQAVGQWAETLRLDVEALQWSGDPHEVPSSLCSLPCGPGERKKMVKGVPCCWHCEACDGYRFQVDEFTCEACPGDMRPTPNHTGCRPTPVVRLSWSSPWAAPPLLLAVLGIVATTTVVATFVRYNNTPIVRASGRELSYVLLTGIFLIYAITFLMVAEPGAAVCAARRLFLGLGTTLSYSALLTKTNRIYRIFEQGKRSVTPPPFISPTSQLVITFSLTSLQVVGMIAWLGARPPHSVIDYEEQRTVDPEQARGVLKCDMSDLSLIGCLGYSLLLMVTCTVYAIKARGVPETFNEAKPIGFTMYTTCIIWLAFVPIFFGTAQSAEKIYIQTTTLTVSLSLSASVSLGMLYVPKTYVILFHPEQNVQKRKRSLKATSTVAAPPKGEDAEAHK", "assay": "Positive allosteric modulator activity at human mGlu6 receptor at 10 uM by thallium flux assay", "how_it_was_run": "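Cells expressing human mGlu6 with GIRK channels, thallium flux double-addition protocol. 10 µM compound or vehicle was added, then a full glutamate concentration-response 2.5 min later. A left shift >2-fold was scored as potentiator activity. A right shift >2-fold or max depression ≥75% was scored as antagonist activity. Mean ± SEM of three experiments in singlicate.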"}, "Cytochrome P450 1A2": {"biological_target": "T1, Cytochrome P450 1A2 (Homo sapiens, UniProt P05177)", "T1 sequence (P05177 whole entry)": "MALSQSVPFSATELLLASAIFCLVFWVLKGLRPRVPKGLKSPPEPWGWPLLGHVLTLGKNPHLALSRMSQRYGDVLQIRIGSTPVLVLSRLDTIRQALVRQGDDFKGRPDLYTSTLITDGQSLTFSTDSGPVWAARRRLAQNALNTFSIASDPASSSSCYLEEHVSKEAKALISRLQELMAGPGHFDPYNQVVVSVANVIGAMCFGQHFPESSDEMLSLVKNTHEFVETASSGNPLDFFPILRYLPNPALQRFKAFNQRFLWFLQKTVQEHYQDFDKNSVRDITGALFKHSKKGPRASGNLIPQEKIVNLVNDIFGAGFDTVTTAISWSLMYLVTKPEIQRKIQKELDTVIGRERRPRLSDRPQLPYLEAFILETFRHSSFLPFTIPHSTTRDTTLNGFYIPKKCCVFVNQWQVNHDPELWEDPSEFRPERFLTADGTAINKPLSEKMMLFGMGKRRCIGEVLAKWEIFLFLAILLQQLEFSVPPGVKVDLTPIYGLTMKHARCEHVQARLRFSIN", "assay": "Inhibition of CYP1A2 in human liver microsomes using phenacetin as substrate"}, "[14]": {"assay": "Intrinsic clearance in rat hepatic microsomes at 1 uM by LC/MS/MS analysis", "format": "ADME, Microsome", "conditions": "rat liver microsomes"}, "Plasma [15]": {"system": "Plasma", "assay": "Fraction unbound in rat plasma by equilibrium dialysis", "format": "ADME, cell-free", "how_it_was_run": "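Rat plasma spiked with compound, equilibrium dialysis against 25 mM phosphate buffer pH 7.4 for 4 h at 37 °C with shaking; both chambers matrix-matched, acetonitrile-extracted and quantified by LC/MS/MS; triplicate.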"}, "[16]": {"assay": "Intrinsic clearance in human hepatic microsomes", "format": "ADME, Microsome", "conditions": "human liver microsomes"}, "Plasma [17]": {"system": "Plasma", "assay": "Fraction unbound in human plasma", "format": "ADME, cell-free"}, "Cytochrome P450 2C19": {"biological_target": "Cytochrome P450 2C19 (Homo sapiens, UniProt P33261)", "sequence (P33261 whole entry)": "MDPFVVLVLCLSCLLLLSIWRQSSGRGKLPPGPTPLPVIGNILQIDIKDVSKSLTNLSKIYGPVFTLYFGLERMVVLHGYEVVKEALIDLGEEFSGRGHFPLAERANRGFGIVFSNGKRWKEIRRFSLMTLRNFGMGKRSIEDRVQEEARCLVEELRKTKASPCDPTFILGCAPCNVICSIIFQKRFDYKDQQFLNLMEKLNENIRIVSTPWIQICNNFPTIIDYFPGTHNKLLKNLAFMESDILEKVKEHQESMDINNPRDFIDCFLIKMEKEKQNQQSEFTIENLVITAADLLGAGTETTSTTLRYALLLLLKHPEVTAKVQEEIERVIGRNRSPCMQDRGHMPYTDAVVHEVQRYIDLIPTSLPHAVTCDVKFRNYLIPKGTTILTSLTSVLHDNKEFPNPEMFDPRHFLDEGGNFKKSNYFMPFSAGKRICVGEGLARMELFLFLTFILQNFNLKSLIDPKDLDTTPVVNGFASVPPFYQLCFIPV", "assay": "Inhibition of CYP2C19 in human liver microsomes using S-mephenytoin as substrate", "format": "ADME, Microsome"}}}
{"smiles": "Cl.O=C(Nc1ccc(N2C(=O)CC(c3ccccc3)C2=O)c(Cl)c1)c1ccccn1", "note": "(configuration not stated)", "values": [{"measurement": "AUC", "setting": "Rattus norvegicus [1]", "value": 3225, "unit": "ng·h/mL"}, {"measurement": "AUC", "setting": "Rattus norvegicus [2]", "value": 2685, "unit": "ng·h/mL"}, {"measurement": "half-life", "setting": "[3]", "value": "> 180", "unit": "min"}, {"measurement": "F", "setting": "Rattus norvegicus [4]", "value": 8.3, "unit": "%"}, {"measurement": "Cmax", "setting": "Rattus norvegicus [5]", "value": 553, "unit": "ng/mL"}, {"measurement": "Vdss", "setting": "Rattus norvegicus [6]", "value": 0.58, "unit": "L/kg"}, {"measurement": "half-life", "setting": "[7]", "value": "> 180", "unit": "min"}, {"measurement": "t1/2", "setting": "Rattus norvegicus [8]", "value": 329, "unit": "min"}]}
{"smiles": "Cl.O=C(Nc1ccc(N2C(=O)[C@@H]3[C@H](C2=O)[C@@H]2C=C[C@H]3C2)c(Cl)c1)c1ccccn1", "values": [{"measurement": "AUC", "setting": "Rattus norvegicus [1]", "value": 454, "unit": "ng·h/mL"}, {"measurement": "AUC", "setting": "Rattus norvegicus [2]", "value": 4354, "unit": "ng·h/mL"}, {"measurement": "F", "setting": "Rattus norvegicus [4]", "value": 97, "unit": "%"}, {"measurement": "AUC(0-t) at 6 h", "setting": "[9]", "value": 8.48, "unit": "nM·h"}, {"measurement": "Kp", "setting": "[10]", "value": 0.93}, {"measurement": "AUC", "setting": "Brain [11]", "value": 800, "unit": "nM·h"}, {"measurement": "Cmax", "setting": "Rattus norvegicus [5]", "value": 238, "unit": "ng/mL"}, {"measurement": "Vdss", "setting": "Rattus norvegicus [6]", "value": 18, "unit": "L/kg"}, {"measurement": "t1/2", "setting": "Rattus norvegicus [8]", "value": 40.4, "unit": "min"}]}
{"smiles": "O=C(Nc1ccc(N2C(=O)[C@@H]3[C@H](C2=O)[C@@H]2C=C[C@H]3C2)c(Cl)c1)c1ccccn1", "note": "(mixture of isomers)", "values": [{"measurement": "IC50", "setting": "Cytochrome P450 2C9", "value": "> 30", "unit": "µM"}, {"measurement": "Fu", "setting": "Brain [12]", "value": 7.6, "unit": "%"}, {"measurement": "IC50", "setting": "Cytochrome P450 2D6", "value": "> 30", "unit": "µM"}, {"measurement": "EC50", "setting": "[13]", "value": "> 10", "unit": "µM"}, {"measurement": "IC50", "setting": "Cytochrome P450 1A2", "value": "> 30", "unit": "µM"}, {"measurement": "CLint scaled at 1 µM", "setting": "[14]", "value": 53, "unit": "mL/min/kg"}, {"measurement": "Fu", "setting": "Plasma [15]", "value": 3.2, "unit": "%"}, {"measurement": "CLint scaled", "setting": "[16]", "value": 19.7, "unit": "mL/min/kg"}, {"measurement": "Fu", "setting": "Plasma [17]", "value": 4.1, "unit": "%"}, {"measurement": "IC50", "setting": "Cytochrome P450 2C19", "value": "> 30", "unit": "µM"}]}
